Sampled rows, rich in hits. Any-hit rate of the full collection: about 4.8%.
Jurkat NFkB inh = inhibitors of induced NF-kB luciferase reporter, primary screen, TCR NF-kB activation inhibitor project, cell-based, luminescence, uHTS. actives 0.53% (n = 330,000). AID 435003, 2010. Jurkat, PMA/ionomycin-induced NF-kB luciferase reporter. inhibition, % at 4 µM; in the data active = inhibition above about 50%
T cruzi inh = inhibitors of intracellular T. cruzi growth, primary screen, luminescence, NIH3T3 host cells; T. cruzi beta-gal in NIH3T3, 90 h; inhibition, % (test concentration not listed); actives 1.4% (n = 300,000); AID 1885, 2009;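 active = mean inhibition across valid replicates above about 55%, limit read from the data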;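 note: signal also drops with host cell toxicity which is not excluded here; 0% = plate median of DMSO wells and 100% = zero luminescence signal; higher percent means less beta-gal luminescence so fewer parasites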
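assay system = mouse NIH/3T3 fibroblasts infected with β-gal-expressing T. cruzi Tulahuen C4 | input = 5,000 NIH/3T3 host cells per well | buffer or medium = DMEM plus 2% FBS | timing = 3 h host attachment, then at least 90 h co-culture | measured by = GalScreen luminescence, 60 min | evaluation = luminescence reflecting intracellular parasite burden, expressed as percent inhibition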
697 NFkB inh = inhibitors of PMA/ionomycin-induced NF-kB reporter, 697 cells, primary screen, B-cell NF-kB inhibitor project, cell-based, luminescence, uHTS. inhibition, % at 4 µM. 697 B-cell NF-kB luciferase reporter, 16 h. actives 0.33% (n = 330,000); in the data active = inhibition above about 35%
HSF1 inhib = HSF1 inhibitors in luciferase reporter cells, primary screen, cell-based, NIH3T3, luminescence; activity change, negative = inhibition, % at 7.5 µM (by protocol); AID 2098, 2009; NIH3T3-HGL HSE-luciferase, MG132-induced, luminescence 8 h; hits give low values; actives 0.77% (n = 300,000);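 active = more than half of replicate wells show activity change below -50%, luminescence cut by over half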;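 note: luciferase reports HSF-1 transcriptional activity via heat shock element; 0% = median of DMSO wells and -100% = zero luminescence signal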
GPR7 antagonist = GPR7 receptor antagonists, primary screen, cell-based, fluorescence, single concentration; AID 1861, 2009; GPR7-expressing cells, fluorescence antagonist assay; inhibition, % at 4.4 µM; Neuropeptides B/W receptor type 1 (Homo sapiens), P48145; actives 1.1% (n = 290,000); in the data active = inhibition above about 16%, passing the limit was not always enough;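 note: cells stimulated with the agonist NPW; 0% = agonist with vehicle and 100% = vehicle without agonist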
Target sequence (P48145 whole entry, looked up): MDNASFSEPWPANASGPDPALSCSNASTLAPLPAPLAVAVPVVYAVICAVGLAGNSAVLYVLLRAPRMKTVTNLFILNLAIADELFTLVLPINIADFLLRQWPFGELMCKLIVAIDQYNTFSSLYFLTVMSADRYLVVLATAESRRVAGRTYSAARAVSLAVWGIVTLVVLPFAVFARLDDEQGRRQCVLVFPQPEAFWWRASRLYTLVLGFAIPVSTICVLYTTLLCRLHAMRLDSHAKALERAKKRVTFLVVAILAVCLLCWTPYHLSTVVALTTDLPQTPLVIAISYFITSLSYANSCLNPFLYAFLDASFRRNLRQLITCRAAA
HSF-1 act = HSF-1 activators, primary screen, NIH3T3-HGL cells, MG132 stress, luminescence, single point. NIH3T3-HGL HSF-1 luciferase reporter, 8 h; 100% = twice DMSO control signal. activation, % at 9 µM. actives 1.7% (n = 300,000);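 active = mean replicate activation of at least 50% with a set share of replicates each reaching 50%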;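 note: 0% = median of the neutral control wells and 100% = twice that signal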
Active calls of the source: *; x = not tested or not shown; ! = not active in a repeat.

SMILES	Jurkat NFkB inh	T cruzi inh	697 NFkB inh	HSF1 inhib	GPR7 antagonist	HSF-1 act
O=C1c2cccc3cc([N+](=O)[O-])cc(c23)C(=O)N1CC1CCCO1 (stereo not given)	13	51	9	0	-13	-8
O=c1[nH]n(CC2COC3(CCCCC3)O2)c(=O)c2ccccc12 (stereo not given)	-26	-14	3	39	2	63*
C=C(C)Cn1c(SCC(=O)O)nnc1-c1ccc(OC)cc1	2	2	15	17	10	59*
CCC(CO)NCC#Cc1ccccc1 (stereo not given)	-1	-8	5	32	-12	62*
Cc1cc(NC(=O)c2ccccc2F)cc(C)c1OCC(=O)N1CCOCC1	7	-10	15	1	0	0
Cc1ccc2c(CN3CCN(S(=O)(=O)/C=C/c4ccccc4)CC3)cc(=O)oc2c1	0	45	12	28	-8	78*
COc1ccccc1/C=C/C(=O)NCC(=O)N/N=C/c1ccccc1[N+](=O)[O-]	3	61*	1	-2	-5	7
COc1ccc(N=c2sc3ccccc3n2C)cc1	-86	12	-161	31	-3	55*
O=C(c1ccccn1)c1ccc2ccccc2n1	2	x	2	34	-12	59*
COC(=O)Nc1nc2ccc(SC(C)C)cc2[nH]1	19	x	-118	x	x	x
CCOC(=O)c1c(C)[nH]c(C(=O)OCC(=O)NC2(C#N)CCCCC2)c1C	2	1	0	-2	x	1
Cc1ccc(S(=O)(=O)N2CCOCC2)cc1NC(=O)COC(=O)CCC(=O)c1cccs1	2	-1	-1	-4	19*	0
COc1cc(CNCCO)cc(Br)c1OCc1ccccc1Cl	12	22	8	-3	19	-10
O=C(Nc1nc2cc3c(cc2s1)OCCO3)c1ccc([N+](=O)[O-])o1	-59	59*	-207	92	-9	104*
COC(=O)c1ccc(-c2nc(CN3CCN(Cc4cccc(C)c4)CC3)c(C)o2)cc1	-25	57*	-36	4	-13	-14
Cn1c(C(=O)NCc2cccnc2)cc2sc(Cl)cc21	4	61*	17	0	2	11
COc1ccc(N2CC(C(=O)Nc3nnc(C4CCCCC4)s3)CC2=O)cc1 (stereo not given)	4	2	3	-62*	8	-70
COc1cccc2cc(C(=O)NCc3ccco3)c(=Nc3ccc(C(=O)O)cc3)oc12	-5	4	-19	-63*	-1	-69
COc1ccc(C=C(c2nc3ccccc3s2)c2nc3ccccc3s2)cc1O	-44	24	-22	124	2	132*
CCOc1ccc(OCC)c(NC(=O)CN2CCN(c3cc(C)ccc3C)CC2)c1	18	70*	-20	-3	-5	1
CC(=O)C1(C)C(=O)N(c2ccc(C)cc2)C(=O)N1c1ccc(C)cc1 (stereo not given)	x	x	x	-7	x	-7
CCN(CC)CCOc1ccc(/C(=C(/Cl)c2ccccc2)c2ccccc2)cc1	-7	40	-9	18	26	67*!
Cc1ccc(C(=O)N2CCN(c3ccc(NC(=O)Cc4ccccc4)cc3)CC2)cc1	22	3	-1	3	-5	-13
CNC(=O)CSc1nc(SC)ns1	-4	-6	12	-1	-14	-1
CN1CCc2c(C#N)c(N3CCCCC3)nc(NCc3ccccc3)c2C1	-5	56*	-23	-7	4	7
SMILES	Jurkat NFkB inh	T cruzi inh	697 NFkB inh	HSF1 inhib	GPR7 antagonist	HSF-1 act
CC(C)(C)C(=O)Nc1cccc(-c2cc(-c3c(Cl)cccc3Cl)no2)c1	-5	52	-16	19	4	54*
CN(C)CCCN(C(=O)c1ccc(S(=O)(=O)N2CCOCC2)cc1)c1nc2ccc(F)cc2s1	-3	65*	-14	5	2	-3
O=C(CCc1nnc2ccc(NCc3ccco3)nn12)Nc1cccc(F)c1	6	9	-39	-6	-6	-2
CCOC(=O)C1CCCN(CC(=O)Nc2c(C(=O)OC)[nH]c3ccc(Br)cc23)C1 (stereo not given)	5	1	19	19	9	19
CCc1cc(=O)oc2c(C)c(OCC(=O)NC3CC(C)(C)NC(C)(C)C3)ccc12	-24	-2	-6	-2	-7	5
CCOc1cc(CNC2CCCC2)c(Cl)cc1OCC(=O)Nc1ccccc1	0	30	-6	11	4	9
CCOc1ccc(NC(=O)Cn2nnc(C(=O)NCc3ccco3)c2N)cc1	-11	-7	9	27	-16	56*
CC(C)(C)NC(=O)c1ccc2c(c1)N(CC(=O)N1CCCCC1)C(=O)C(C)(C)O2	10	4	7	26	6	66*
COc1cccc(OCCCOc2ccc([N+](=O)[O-])cc2Cl)c1	-1	7	26	0	-4	3
CCn1c2ccccc2c2cc(CN3CCN(C(=O)c4ccco4)CC3)ccc21	14	47	-2	-9	4	17
Cc1ccc(-c2nc(-c3ccccc3)no2)c(Cl)c1	-62	-13	-168	-72*	-4	-77
CCCCCc1cc(=O)oc2c(C(CCN3CCCCC3)c3ccc(OC)cc3)c(OC)cc(OC)c12 (stereo not given)	-1	42	12	0	x	5
CC(=O)Nc1ccc(S(=O)(=O)Nc2nc3ccccc3nc2N2CCc3ccccc3C2)cc1	-90	-8	-87	18	-9	32
Cc1cccc(CN2CCN(CCCc3ccccc3)CC2)c1	-21	63*	27	-2	-2	0
O=C(O)CCn1c(-c2ccccc2)cc2ccccc21	7	-9	-9	-4	-5	-3
N#Cc1nc(Cc2ccccc2)oc1N1CCC(Cc2ccccc2)CC1	10	23	-6	8	4	14
